Starred links: 1 amine or outer side, 2 acyl side, 3 side chain; linkers in the order of their positions; H or OH if unused. Non-standard residues stand in square brackets, D forms with d. Residues, ends and D or L forms follow the SMILES beside them. *: point of attachment. Gly(2S-L-tryptophyl) = N[C@H](C(=O)O)C(=O)[C@@H](N)Cc1c[nH]c2ccccc12; X1 = O=C1[C@@H](CCC(=O)[*:2])CCC[C@H]1N[*:1]; Cbz = O=C(OCc1ccccc1)*
Legend:
[1] = molecular target: Plasminogen (Homo sapiens, UniProt P00747); assay: Inhibitory concentration against plasmin
Procedure, shortened: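 Plasmin is cleaving D-Val-Leu-Lys-pNA, kept constant at its measured KM (167 μM). Reactions were run at 25 °C in 50 mM sodium phosphate buffer, pH 7.4, containing 10% DMSO final. Initial velocity was read as p-nitroaniline release at 405 nm between 30 and 120 s post-mixing. IC50 was determined from inhibited versus uninhibited rates.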

[2] = molecular target: Prothrombin (Homo sapiens, UniProt P00734); assay: Inhibitory concentration against thrombin
Procedure, shortened: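 Thrombin is tested against chromogenic D-Phe-Pip-Arg-pNA at its KM, measured as 45 μM. Conditions were 50 mM sodium phosphate (pH 7.4), 10% DMSO final, 25 °C. p-Nitroaniline formation was followed at 405 nm from 30 to 120 s after mixing to give initial rates, from which IC50 was obtained.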

[3] = molecular target: Serine protease 1 (Homo sapiens, UniProt P07477); assay: Inhibitory concentration against trypsin
Procedure, shortened: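 For trypsin, the substrate was D-Phe-Pip-Arg-pNA at its KM of 122 μM. Assays were run at 25 °C in 50 mM sodium phosphate pH 7.4 with 10% DMSO final. Initial rates came from the 405 nm p-nitroaniline signal over 30–120 s after mixing. IC50 values came from comparing rates with and without inhibitor.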

[4] = molecular target: Plasma kallikrein (Homo sapiens, UniProt P03952); assay: Inhibitory concentration against kallikrein
Sequence of Plasma kallikrein (P03952 20-390 limits assumed): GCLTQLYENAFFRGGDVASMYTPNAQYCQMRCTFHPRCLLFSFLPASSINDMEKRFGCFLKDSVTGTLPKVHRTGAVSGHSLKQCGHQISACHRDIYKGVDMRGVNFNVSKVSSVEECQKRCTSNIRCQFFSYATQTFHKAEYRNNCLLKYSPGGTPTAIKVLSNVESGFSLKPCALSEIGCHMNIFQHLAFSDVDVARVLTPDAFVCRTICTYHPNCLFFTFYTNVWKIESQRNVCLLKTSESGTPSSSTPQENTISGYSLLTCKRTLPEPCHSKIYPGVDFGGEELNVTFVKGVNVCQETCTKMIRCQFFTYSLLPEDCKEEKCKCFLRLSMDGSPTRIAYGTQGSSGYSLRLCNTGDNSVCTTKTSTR
Sequence of Plasma kallikrein (P03952 391-638 limits assumed): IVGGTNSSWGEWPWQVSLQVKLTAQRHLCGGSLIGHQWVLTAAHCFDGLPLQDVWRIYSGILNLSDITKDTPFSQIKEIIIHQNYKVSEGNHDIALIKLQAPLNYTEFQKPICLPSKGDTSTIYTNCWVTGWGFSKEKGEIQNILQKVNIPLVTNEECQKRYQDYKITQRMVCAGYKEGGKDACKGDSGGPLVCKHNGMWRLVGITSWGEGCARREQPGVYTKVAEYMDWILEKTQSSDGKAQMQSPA

Sequence of Plasminogen (P00747 97-580 limits assumed): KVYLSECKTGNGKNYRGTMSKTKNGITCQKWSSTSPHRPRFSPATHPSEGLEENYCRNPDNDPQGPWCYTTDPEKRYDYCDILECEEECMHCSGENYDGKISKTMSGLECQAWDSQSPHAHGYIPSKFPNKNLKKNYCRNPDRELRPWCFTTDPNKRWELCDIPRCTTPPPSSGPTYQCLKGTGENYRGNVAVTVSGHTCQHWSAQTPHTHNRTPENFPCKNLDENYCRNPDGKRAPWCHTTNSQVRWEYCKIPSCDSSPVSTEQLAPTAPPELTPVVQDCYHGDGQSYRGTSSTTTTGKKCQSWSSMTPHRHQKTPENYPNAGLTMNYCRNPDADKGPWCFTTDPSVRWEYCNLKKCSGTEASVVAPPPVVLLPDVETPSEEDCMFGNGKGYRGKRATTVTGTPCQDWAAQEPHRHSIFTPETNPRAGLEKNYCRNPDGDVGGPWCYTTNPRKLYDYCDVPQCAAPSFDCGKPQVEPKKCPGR
Sequence of Plasminogen (P00747 581-810 limits assumed): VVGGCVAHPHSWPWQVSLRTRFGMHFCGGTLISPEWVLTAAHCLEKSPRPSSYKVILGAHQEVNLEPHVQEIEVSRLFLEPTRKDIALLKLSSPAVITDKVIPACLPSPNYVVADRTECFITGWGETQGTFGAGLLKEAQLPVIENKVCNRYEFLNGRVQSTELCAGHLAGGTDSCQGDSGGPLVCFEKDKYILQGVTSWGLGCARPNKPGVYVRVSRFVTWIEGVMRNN
Sequence of Serine protease 1 (P07477 whole entry): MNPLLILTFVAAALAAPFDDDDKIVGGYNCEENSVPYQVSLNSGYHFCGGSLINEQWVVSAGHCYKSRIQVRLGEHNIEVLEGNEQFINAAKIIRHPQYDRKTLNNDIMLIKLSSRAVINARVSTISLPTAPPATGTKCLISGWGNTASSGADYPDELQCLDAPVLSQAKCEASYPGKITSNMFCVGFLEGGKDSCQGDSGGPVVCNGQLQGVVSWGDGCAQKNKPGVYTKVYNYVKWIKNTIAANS

`CC[C@H](C)[C@H](N)C(=O)[C@H](NC(=O)[C@@H](NC(=O)CC[C@H]1CCC[C@@H](NC(=O)[C@@H](NC(=O)[C@@H](NC(=O)OCc2ccccc2)C(=O)[C@@H](N)Cc2c[nH]c3ccccc23)C(=O)[C@@H](N)Cc2c[nH]c3ccccc23)C1=O)C(=O)[C@@H](N)Cc1c[nH]c2ccccc12)C(=O)OC` gave an IC50 [1] of 13.5 µM.
`COC(=O)[C@@H](NC(=O)[C@@H](NC(=O)CC[C@H]1CCC[C@@H](NC(=O)[C@@H](NC(=O)[C@@H](NC(=O)OCc2ccccc2)C(=O)[C@@H](N)Cc2c[nH]c3ccccc23)C(=O)[C@@H](N)Cc2c[nH]c3ccccc23)C1=O)C(=O)[C@@H](N)Cc1c[nH]c2ccccc12)C(=O)[C@@H](N)Cc1ccc(O)cc1` showed an IC50 [2] of over 400 µM, an IC50 [1] of 2.7 µM and an IC50 [3] of over 400 µM. The IC50 [4] was over 400 µM.
`COC(=O)[C@@H](NC(=O)[C@@H](NC(=O)CC[C@H]1CCC[C@@H](NC(=O)[C@@H](NC(=O)[C@@H](NC(=O)OCc2ccccc2)C(=O)[C@@H](N)Cc2c[nH]c3ccccc23)C(=O)[C@@H](N)Cc2c[nH]c3ccccc23)C1=O)C(=O)[C@@H](N)Cc1c[nH]c2ccccc12)C(=O)[C@@H](N)C(C)C` gave an IC50 [1] of 14.1 µM.
Compound `COC(=O)[C@@H](NC(=O)[C@@H](NC(=O)CC[C@H]1CCC[C@@H](NC(=O)[C@@H](NC(=O)[C@@H](NC(=O)OCc2ccccc2)C(=O)[C@@H](N)Cc2c[nH]c3ccccc23)C(=O)[C@@H](N)Cc2c[nH]c3ccccc23)C1=O)C(=O)[C@@H](N)Cc1c[nH]c2ccccc12)C(=O)[C@@H](N)CC(C)C` has an IC50 [1] of 3.2 µM.
`COC(=O)[C@@H](NC(=O)[C@@H](NC(=O)CC[C@H]1CCC[C@@H](NC(=O)[C@@H](NC(=O)[C@@H](NC(=O)OCc2ccccc2)C(=O)[C@@H](N)Cc2c[nH]c3ccccc23)C(=O)[C@@H](N)Cc2c[nH]c3ccccc23)C1=O)C(=O)[C@@H](N)Cc1c[nH]c2ccccc12)C(=O)[C@H](C)N` showed an IC50 [1] of 6.6 µM.
In the case of `COC(=O)[C@@H](NC(=O)[C@@H](NC(=O)CC[C@H]1CCC[C@@H](NC(=O)[C@@H](NC(=O)[C@@H](NC(=O)OCc2ccccc2)C(=O)[C@@H](N)Cc2c[nH]c3ccccc23)C(=O)[C@@H](N)Cc2c[nH]c3ccccc23)C1=O)C(=O)[C@@H](N)Cc1c[nH]c2ccccc12)C(=O)[C@@H](N)Cc1ccccc1`, the IC50 [1] is reported as 3.3 µM.
Compound `COC(=O)[C@@H](NC(=O)[C@@H](NC(=O)CC[C@H]1CCC[C@@H](NC(=O)[C@@H](NC(=O)[C@@H](NC(=O)OCc2ccccc2)C(=O)[C@@H](N)Cc2c[nH]c3ccccc23)C(=O)[C@@H](N)Cc2c[nH]c3ccccc23)C1=O)C(=O)[C@@H](N)Cc1c[nH]c2ccccc12)C(=O)[C@@H](N)Cc1c[nH]c2ccccc12` (Cbz-[Gly(2S-L-tryptophyl)][Gly(2S-L-tryptophyl)][X1][Gly(2S-L-tryptophyl)][Gly(2S-L-tryptophyl)]-OMe) has an IC50 [1] of 3.6 µM.

Source: ChEMBL document CHEMBL1140375, “Selective inhibitors of the serine protease plasmin: probing the S3 and S3' subsites using a combinatorial library” (J Med Chem, 2005)
